In data set [1] the test system is Staphylococcus aureus. Put plainly: Antibacterial activity against methicillin-sensitive Staphylococcus aureus ATCC 29213 after 24 hrs by microdilution method. Type of data set: functional. The settings on record: ATCC 29213, 24 h. In short, it runs like this: (§1)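 MIC taken as the lowest concentration with no visible bacterial growth after 18-24 h at 37 °C, given in μg/mL; modal value of multiple experiments.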
On the technique in general: Broth dilution looks for growth in wells or tubes with falling amounts of substance.

Data set [2] is described as follows: Cytotoxicity against human Hep2 cells after 72 hrs by alamar blue assay. Type of data set: cell-based. The settings on record: HEp-2 cells.
In data set [3] the test system is Staphylococcus aureus. Put plainly: Antibacterial activity against methicillin- and quinolone-resistant Staphylococcus aureus ATCC700699 after 24 hrs by microdilution method. Type of data set: functional. The settings on record: ATCC700699, 24 h. In short, it runs like this: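 Broth microdilution; MIC read as the lowest compound concentration that prevents visible bacterial growth after incubation at 37 °C for 18–24 h, and expressed in μg/mL.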

For a further data set, the system named is Escherichia coli. The experiment in a line: Antibacterial activity against Escherichia coli ATCC25922 after 24 hrs by microdilution method. Type of data set: functional. Conditions: ATCC25922, 24 h. In short, it runs like this:
as §1

Converted amounts (≈) assume the structure as drawn.

In the case of `COc1c(N2CC[C@H](C(C)(C)N)C2)c(F)cc2c(=O)c3c(=O)[nH]sc3n(C3CC3)c12`, the MIC in the data set on Staphylococcus aureus [1] was found to be 0.03 mg/L (≈ 0.0694 µM); against Staphylococcus aureus [3] it was 2 mg/L (≈ 4.62 µM); in the data set with Escherichia coli, 0.13 mg/L (≈ 0.301 µM). Besides, half-maximal cytotoxicity in data set [2] (CC50 at 72 h) was put at 61 µM.
The corresponding values for `CNC(C)(C)[C@@H]1CCN(c2c(F)cc3c(=O)c4c(=O)[nH]sc4n(C4CC4)c3c2OC)C1` are 0.008 mg/L (≈ 0.0179 µM), 0.13 mg/L (≈ 0.291 µM), 0.13 mg/L (≈ 0.291 µM) and 28 µM.
The corresponding values for `CCNC(C)(C)[C@@H]1CCN(c2c(F)cc3c(=O)c4c(=O)[nH]sc4n(C4CC4)c3c2OC)C1` are 0.02 mg/L (≈ 0.0434 µM), 0.5 mg/L (≈ 1.09 µM), 0.13 mg/L (≈ 0.282 µM) and 50 µM.
As for `COc1c(N2CC[C@@H](C(C)(C)NCCF)C2)c(F)cc2c(=O)c3c(=O)[nH]sc3n(C3CC3)c12`, the MIC with Staphylococcus aureus [1] came to 0.004 mg/L (≈ 0.00836 µM); with Staphylococcus aureus [3], 0.06 mg/L (≈ 0.125 µM); in the data set with Escherichia coli, 0.06 mg/L (≈ 0.125 µM). The compound also gave a CC50 at 72 h in data set [2] of 19 µM.
With `COc1c(N2CC[C@@H](C(C)(C)NCC(C)C)C2)c(F)cc2c(=O)c3c(=O)[nH]sc3n(C3CC3)c12`, the values for the MIC against Staphylococcus aureus [1], against Staphylococcus aureus [3] and against Escherichia coli were 0.06 mg/L (≈ 0.123 µM), 2 mg/L (≈ 4.09 µM) and 1 mg/L (≈ 2.05 µM), respectively. The same compound yielded a CC50 at 72 h in data set [2] of 88 µM.
Take `COc1c(N2CC[C@@H](C(C)(C)N(C)C)C2)c(F)cc2c(=O)c3c(=O)[nH]sc3n(C3CC3)c12`: the MIC came out at 0.06 mg/L (≈ 0.13 µM) in the data set with Staphylococcus aureus [1], 1 mg/L (≈ 2.17 µM) with Staphylococcus aureus [3] and 0.13 mg/L (≈ 0.282 µM) with Escherichia coli. The compound further returned a CC50 at 72 h in data set [2] of 90 µM.
For `COc1c(N2CC[C@@H](C3(N)CC3)C2)c(F)cc2c(=O)c3c(=O)[nH]sc3n(C3CC3)c12`, the results for the MIC against Staphylococcus aureus [1], in the data set with Staphylococcus aureus [3] and in the data set on Escherichia coli were 0.001 mg/L (≈ 0.00232 µM), 0.06 mg/L (≈ 0.139 µM) and 0.008 mg/L (≈ 0.0186 µM), respectively. In addition, in data set [2], the CC50 at 72 h is 4 µM.
`CC[C@@H](NC)[C@@H]1CCN(c2c(F)cc3c(=O)c4c(=O)[nH]sc4n(C4CC4)c3c2OC)C1`: the MIC against Staphylococcus aureus [1] stood at 0.03 mg/L (≈ 0.0672 µM); in the data set on Staphylococcus aureus [3], 2 mg/L (≈ 4.48 µM); in the data set on Escherichia coli, 0.13 mg/L (≈ 0.291 µM). The CC50 at 72 h in data set [2] amounted to 58 µM.
On to `O=c1[nH]sc2c1c(=O)c1cc(F)c(N3CCNCC3)cc1n2C1CC1`, for which the results for the MIC with Staphylococcus aureus [1], with Staphylococcus aureus [3] and against Escherichia coli were 0.06 mg/L (≈ 0.166 µM), 4 mg/L (≈ 11.1 µM) and 0.004 mg/L (≈ 0.0111 µM), respectively. Also, in data set [2], the CC50 at 72 h came out at 7 µM.
As to `COc1c(N2CC[C@H](C(C)N)C2)c(F)cc2c(=O)c3c(=O)[nH]sc3n(C3CC3)c12` (mixture of isomers), the MIC in the data set on Staphylococcus aureus [1] is 0.03 mg/L; in the data set with Staphylococcus aureus [3] it was 1 mg/L; in the data set with Escherichia coli, 0.06 mg/L.
In the case of `COc1c(N2CC[C@@H](C(C)NCC(F)(F)F)C2)c(F)cc2c(=O)c3c(=O)[nH]sc3n(C3CC3)c12` (mixture of isomers), the figures for the MIC against Staphylococcus aureus [1] and in the data set on Staphylococcus aureus [3] were 0.13 mg/L and 4 mg/L, respectively. Also, the CC50 at 72 h in data set [2] was 41 µM.
Regarding `COc1c(N2CC[C@H](C(C)NC3CC3)C2)c(F)cc2c(=O)c3c(=O)[nH]sc3n(C3CC3)c12` (mixture of isomers), the results for the MIC with Staphylococcus aureus [1], in the data set with Staphylococcus aureus [3] and against Escherichia coli were 0.02 mg/L, 0.13 mg/L and 0.13 mg/L, respectively. Further, in data set [2], the CC50 at 72 h was 43 µM.
Regarding `COc1c(N2CC[C@@H](C(C)NCC3CC3)C2)c(F)cc2c(=O)c3c(=O)[nH]sc3n(C3CC3)c12` (mixture of isomers), the MIC against Staphylococcus aureus [1] is 0.03 mg/L; in the data set on Staphylococcus aureus [3], 0.5 mg/L; against Escherichia coli it was 0.25 mg/L. In addition, it took 43 µM to reach half-maximal cytotoxicity in data set [2] (CC50 at 72 h).
For `COc1c(N2CC[C@@H](C(C)NC3CCCC3)C2)c(F)cc2c(=O)c3c(=O)[nH]sc3n(C3CC3)c12` (mixture of isomers), the MIC was 0.06 mg/L in the data set on Staphylococcus aureus [1] and 4 mg/L against Staphylococcus aureus [3]. In data set [2], this compound returned a cytotoxic concentration (CC50) at 72 h of 42 µM.
Take `COc1c(N2CC[C@@H](C(C)N(C)C)C2)c(F)cc2c(=O)c3c(=O)[nH]sc3n(C3CC3)c12` (mixture of isomers): the figures for the MIC in the data set on Staphylococcus aureus [1], against Staphylococcus aureus [3] and against Escherichia coli were 0.03 mg/L, 1 mg/L and 0.06 mg/L, respectively. In data set [2], this compound had a CC50 at 72 h of 40 µM.
Turning to `CC[C@H](NC)[C@@H]1CCN(c2c(F)cc3c(=O)c4c(=O)[nH]sc4n(C4CC4)c3c2OC)C1` (mixture of isomers), the MIC against Staphylococcus aureus [1] was 0.008 mg/L; in the data set with Staphylococcus aureus [3], 0.5 mg/L; with Escherichia coli, 0.06 mg/L. For the same compound, the CC50 at 72 h in data set [2] came to 29 µM.
Take `COc1c(N2CC[C@@H](C(N)c3nccs3)C2)c(F)cc2c(=O)c3c(=O)[nH]sc3n(C3CC3)c12` (mixture of isomers): the MIC in the data set on Staphylococcus aureus [1] came to 0.004 mg/L; against Staphylococcus aureus [3], 0.06 mg/L; against Escherichia coli, 0.13 mg/L. The same compound came in with a CC50 at 72 h in data set [2] of 5 µM.
Take `COc1c(N2CC[C@@H](C(N)c3ncco3)C2)c(F)cc2c(=O)c3c(=O)[nH]sc3n(C3CC3)c12` (mixture of isomers): the MIC in the data set on Staphylococcus aureus [1] was found to be 0.004 mg/L; against Staphylococcus aureus [3], 0.25 mg/L; against Escherichia coli, 0.06 mg/L. The compound further gave a CC50 at 72 h in data set [2] of 5 µM.
Turning to `COc1c(N2CC[C@@H](C(N)c3ccccn3)C2)c(F)cc2c(=O)c3c(=O)[nH]sc3n(C3CC3)c12` (mixture of isomers), the results for the MIC against Staphylococcus aureus [1], against Staphylococcus aureus [3] and against Escherichia coli were 0.008 mg/L, 0.13 mg/L and 0.06 mg/L, respectively. In data set [2], this compound returned a CC50 at 72 h of 1 µM.

By MIC is commonly meant the least concentration at which growth counts as inhibited. For orientation: CC50 means the concentration giving 50% cytotoxicity. Higher therefore signals lower toxicity to the cells.

(Values after ChEMBL document CHEMBL1772978, “Exploration of the activity of 7-pyrrolidino-8-methoxyisothiazoloquinolones against methicillin-resistant Staphylococcus aureus (MRSA)” (J Med Chem, 2011).)
